# Measured values published in ChEMBL document CHEMBL2417424, “Synthesis, structure, and antibiotic activity of aryl-substituted LpxC inhibitors” (J Med Chem, 2013).
# Columns and labels:
# Escherichia coli [1] = experiment: Antimicrobial activity against wild type Escherichia coli W3110 after 22 hrs by MTT assay; format: functional; conditions: W3110, 22 h
# Summary of the method: (§1)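 Broth microdilution (modified NCCLS) in 96-well plates, LB medium with 5% DMSO; 2-fold compound series spanning 0.0005–1, 0.0025–5 or 0.024–50 µg/mL. Cells grown to OD600 0.6, diluted 100-fold, added to wells; 22 h at 37 °C, then MTT (1 mg/mL) 3 h at 37 °C. MIC = lowest concentration with no visible colour change; triplicate.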
# Pseudomonas aeruginosa = experiment: Antimicrobial activity against Pseudomonas aeruginosa PAO1 after 22 hrs by MTT assay; format: functional; conditions: PAO1, 22 h; summary of the method: as §1
# Escherichia coli [2] = experiment: Antimicrobial activity against Escherichia coli CMR300 after 22 hrs by MTT assay; format: functional; conditions: CMR300, 22 h; summary of the method: as §1
# Escherichia coli [3] = experiment: Antimicrobial activity against Escherichia coli W3110PA after 22 hrs by MTT assay; format: functional; summary of the method: as §1
# Escherichia coli [4] = experiment: Ratio of MIC for wild type Escherichia coli W3110 to MIC for Escherichia coli CMR300; format: functional
# [5] = Ratio of MIC for Pseudomonas aeruginosa PAO1 to MIC for Escherichia coli W3110PA; format: functional
# Vibrio cholerae = experiment: Antimicrobial activity against Vibrio cholerae P4 after 22 hrs by MTT assay; format: functional; conditions: P4, 22 h
# Summary of the method: (§2)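 Broth microdilution in triplicate (modified NCCLS) in LB with 5% DMSO, using 2-fold compound series over 0.0005–1, 0.0025–5 or 0.024–50 µg/mL. Cells grown to OD600 0.6 were diluted 100-fold into the wells and incubated 22 h at 37 °C. A 1 mg/mL MTT solution was added for 3 h more at 37 °C. MIC = lowest concentration with no visible yellow-to-black colour change.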
# Salmonella typhimurium = experiment: Antimicrobial activity against Salmonella enterica typhimurium LT2 after 22 hrs by MTT assay; format: functional, Salmonella enterica subsp. enterica serovar Typhimurium; conditions: LT2, 22 h; summary of the method: as §1
# Klebsiella pneumoniae = experiment: Antimicrobial activity against Klebsiella pneumoniae 43816 after 22 hrs by MTT assay; format: functional; conditions: Klebsiella pneumoniae, 43816, 22 h; summary of the method: as §1
# Francisella novicida [6] = experiment: Antimicrobial activity against Francisella novicida U 112 after 22 hrs by MTT assay; format: functional, Francisella tularensis subsp. novicida; conditions: Francisella tularensis, U 112, 22 h; summary of the method: as §2
# Francisella novicida [7] = experiment: Ratio of LPC-011 MIC to compound MIC for Francisella novicida U 112 after 22 hrs by MTT assay; format: functional, Francisella tularensis subsp. novicida
# [8] = target: T1, UDP-3-O-acyl-N-acetylglucosamine deacetylase (Escherichia coli K-12) (UniProt P0A725); experiment: Ratio of LPC-011 Ki to compound Ki for Escherichia coli LpxC enzyme
# T1 sequence (whole entry): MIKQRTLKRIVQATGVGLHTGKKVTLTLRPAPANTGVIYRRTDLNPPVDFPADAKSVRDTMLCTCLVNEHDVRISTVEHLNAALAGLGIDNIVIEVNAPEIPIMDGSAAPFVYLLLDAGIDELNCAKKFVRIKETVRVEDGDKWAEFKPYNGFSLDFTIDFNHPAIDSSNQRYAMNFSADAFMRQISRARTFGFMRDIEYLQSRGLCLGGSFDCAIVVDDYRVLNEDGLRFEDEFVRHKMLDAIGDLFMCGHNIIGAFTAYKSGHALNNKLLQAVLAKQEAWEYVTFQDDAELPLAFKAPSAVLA
# [9] = target: T2, UDP-3-O-acyl-N-acetylglucosamine deacetylase (Escherichia coli K-12, UniProt P0A725); experiment: Inhibition of Escherichia coli LpxC enzyme using UDP-3-O-[(R)-3-hydroxymyristoyl]-N-acetyl glucosamine and [gamma-32P] UDP-3-O-[(R)-3-hydroxymyristoyl]-N-acetylglucosamine as substrate after 1 to 4 hrs
# T2 sequence (P0A725 whole entry): T1 sequence (whole entry)
Structure (SMILES),MIC (Escherichia coli [1]) [µg/mL],MIC (Pseudomonas aeruginosa) [µg/mL],MIC (Escherichia coli [2]) [µg/mL],MIC (Escherichia coli [3]) [µg/mL],Ratio (Escherichia coli [4]),Ratio [5],MIC (Vibrio cholerae) [µg/mL],MIC (Salmonella typhimurium) [µg/mL],MIC (Klebsiella pneumoniae) [µg/mL],MIC (Francisella novicida [6]) [µg/mL],Ratio (Francisella novicida [7]),Ratio Ki [8],Ki [9] [pM]
Nc1ccc(C#CC#Cc2ccc(C(=O)N[C@@H](Cc3c[nH]cn3)C(=O)NO)cc2)cc1,0.4,6.3,0.02,6.3,20,–,–,–,–,–,–,–,–
Nc1ccc(C#CC#Cc2ccc(C(=O)N[C@@H](Cc3ccccc3)C(=O)NO)cc2)cc1,6.3,> 50,0.014,> 50,450,–,–,–,–,–,–,–,–
Nc1ccc(C#CC#Cc2ccc(C(=O)N[C@H](C(=O)NO)[C@H](O)c3ccc(O)cc3)cc2)cc1,50,> 50,0.15,> 50,333,–,–,–,–,–,–,–,–
Nc1ccc(C#CC#Cc2ccc(C(=O)N[C@@H](Cc3ccc(O)cc3)C(=O)NO)cc2)cc1,0.8,12.5,0.01,4.7,80,3,–,–,–,–,–,–,–
C[C@@H](O)[C@H](NC(=O)c1ccc(C#Cc2ccc(CN3CCOCC3)cc2)cc1)C(=O)NO,0.2,1.6,0.01,1.3,–,–,0.16,0.16,0.64,3.1,–,–,–
C[C@@H](O)[C@H](NC(=O)c1ccc(C#CC#Cc2ccc(N)cc2)cc1)C(=O)NO,0.03,0.32,0.001,0.32,30,–,0.01,0.024,0.13,2.5,–,–,–
Nc1ccc(C#CC#Cc2ccc(C(=O)N[C@H](C(=O)NO)[C@@H](O)c3ccc(O)cc3)cc2)cc1,0.13,1,0.003,0.9,43,–,–,–,–,–,–,–,–
C[C@@](O)(c1ccc(O)cc1)[C@H](NC(=O)c1ccc(C#CC#Cc2ccc(N)cc2)cc1)C(=O)NO,0.5,5,0.008,3.2,62,–,–,–,–,–,–,–,–
C[C@](O)(c1c[nH]nn1)[C@H](NC(=O)c1ccc(C#CC#Cc2ccc(N)cc2)cc1)C(=O)NO,0.06,0.5,0.004,0.5,–,–,0.03,0.1,0.25,1,2,1.6,24
Nc1ccc(C#CC#Cc2ccc(C(=O)N[C@@H](Cc3c[nH]c4ccccc34)C(=O)NO)cc2)cc1,12.5,> 50,0.06,> 50,208,–,–,–,–,–,–,–,–
C[C@](O)(c1ccc(O)cc1)[C@H](NC(=O)c1ccc(C#CC#Cc2ccc(N)cc2)cc1)C(=O)NO,0.03,0.7,0.0001,0.5,300,–,0.016,0.05,0.16,0.63,2,1.6,24
